≈ marks a conversion by molar mass, not a printed value. Calls of active or inactive are those of the source. No cut-off for these calls is given here.
Assays:
ScN2a [1] = assay: Reduction of PrPSC accumulation in ScN2a cells; format: functional, cell-based; conditions: Mus musculus
Summary of the method: (§1)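 Scrapie-infected mouse neuroblastoma ScN2a cells, seeded at about 40 000 cells/well, were exposed to compound for 5 days at 37 °C; concentrations up to 25 µM, final DMSO ≤0.25%. Viability was read first with calcein-AM (ex/em 492/525 nm). The same wells were then lysed, Benzonase-treated, digested with proteinase K (1 h, 37 °C), PTA-precipitated and assayed for PrP 27-30 by direct ELISA (D18 antibody, AP/pNPP). Triplicate, three independent experiments.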

[2] = Solubility in phosphate buffer at pH 6.5 at 500 uM; format: physicochemical
ScN2a [3] = assay: Cytotoxicity against ScN2a cells; format: functional; conditions: Mus musculus, read-out: LD50 (the source's name); summary of the method: as §1
ScN2a [4] = assay: Reduction of PrPSC accumulation in ScN2a cells upto 25 uM; format: functional, cell-based; conditions: Mus musculus; summary of the method: as §1
[5] = target: T1, Adenosine receptor A3 (Homo sapiens) (UniProt P0DMS8); assay: Inhibition of human adenosine A3 receptor ar 5 uM realtive to IB-MECA
T1 sequence (whole entry): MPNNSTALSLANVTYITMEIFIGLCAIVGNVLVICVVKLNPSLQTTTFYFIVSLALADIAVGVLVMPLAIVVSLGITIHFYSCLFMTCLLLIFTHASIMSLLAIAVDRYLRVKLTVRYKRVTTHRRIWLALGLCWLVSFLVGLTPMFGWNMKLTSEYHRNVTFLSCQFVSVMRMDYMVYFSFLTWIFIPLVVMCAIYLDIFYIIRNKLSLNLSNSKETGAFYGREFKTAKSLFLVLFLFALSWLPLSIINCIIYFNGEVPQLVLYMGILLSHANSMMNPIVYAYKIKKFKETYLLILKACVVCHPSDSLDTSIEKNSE
Summary of the method: (§2)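 Human adenosine receptor subtypes hA1, hA2a and hA3 were tested with compound at 5 µM. Inhibition is expressed relative to a selective reference also used at 5 µM, taken as 100%: DPCPX for hA1, NECA for hA2a, IB-MECA for hA3.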

Adenosine receptor A1 = target: T2, Adenosine receptor A1 (Homo sapiens, UniProt P30542); assay: Inhibitory constant aganist human adenosine A1 receptor
T2 sequence (P30542 whole entry): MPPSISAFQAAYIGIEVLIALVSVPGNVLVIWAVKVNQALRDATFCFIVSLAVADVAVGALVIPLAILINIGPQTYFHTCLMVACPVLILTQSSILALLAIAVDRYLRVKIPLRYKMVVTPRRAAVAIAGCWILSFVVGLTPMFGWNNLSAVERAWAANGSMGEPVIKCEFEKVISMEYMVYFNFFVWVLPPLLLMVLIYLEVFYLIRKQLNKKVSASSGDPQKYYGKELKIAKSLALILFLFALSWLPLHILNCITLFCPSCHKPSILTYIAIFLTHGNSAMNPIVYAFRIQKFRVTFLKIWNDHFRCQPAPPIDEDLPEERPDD

[6] = target: Adenosine receptor A2a (Homo sapiens) (UniProt P29274); assay: Inhibition of human adenosine A2a receptor at 5 uM relative to NECA; summary of the method: as §2
[7] = target: T3, Adenosine receptor A1 (Homo sapiens) (UniProt P30542); assay: Inhibition of human adenosine A1 receptor at 5 uM relative to DPCPX; summary of the method: as §2
T3 sequence (whole entry): T2 sequence (P30542 whole entry)

Chain of Adenosine receptor A2a (Homo sapiens) (P29274 whole entry): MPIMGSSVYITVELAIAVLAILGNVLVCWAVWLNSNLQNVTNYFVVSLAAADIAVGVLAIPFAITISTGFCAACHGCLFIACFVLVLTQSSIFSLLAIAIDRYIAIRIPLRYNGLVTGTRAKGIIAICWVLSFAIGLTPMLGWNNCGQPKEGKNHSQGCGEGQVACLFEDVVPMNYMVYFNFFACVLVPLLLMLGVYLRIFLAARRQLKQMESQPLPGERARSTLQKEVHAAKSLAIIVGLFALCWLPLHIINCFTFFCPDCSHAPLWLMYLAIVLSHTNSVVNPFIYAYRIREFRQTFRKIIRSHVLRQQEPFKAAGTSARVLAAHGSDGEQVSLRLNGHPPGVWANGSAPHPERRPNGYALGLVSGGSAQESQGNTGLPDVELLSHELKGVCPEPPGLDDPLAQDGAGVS

Row | Compound | EC50 (ScN2a [1]) | solubility at 500 µM [2] | CC50 (ScN2a [3]) | other results
1 | CCN(CC)CCSc1nc(N)c(C#N)c(-c2ccc(Cl)c(Cl)c2)c1C#N | 7.2 µM | 200 µM (≈ 84.1 µg/mL) | > 25 µM | 
2 | CN(CCSc1nc(N)c(C#N)c(-c2ccco2)c1C#N)Cc1ccccc1 |  |  | > 25 µM | Activity (ScN2a [4]): inactive
3 | N#Cc1c(N)nc(SCCN2CCCCC2)c(C#N)c1-c1ccco1 | 8.1 µM | > 400 µM | > 25 µM | 
4 | CCN(CC)CCSc1nc(N)c(C#N)c(-c2cccc(Cl)c2)c1C#N | 5.3 µM |  | > 25 µM | 
5 | CCN(CC)CCSc1nc(N)c(C#N)c(-c2ccc(Cl)cc2)c1C#N | 7.5 µM | 200 µM (≈ 77.2 µg/mL) | > 25 µM | 
6 | N#Cc1c(N)nc(SCCN2CCOCC2)c(C#N)c1-c1ccco1 |  |  | > 25 µM | Activity (ScN2a [4]): inactive
7 | CCN(CC)CCSc1nc(N)c(C#N)c(-c2cccc(Cl)c2Cl)c1C#N | 4.5 µM | 200 µM (≈ 84.1 µg/mL) | > 25 µM | 
8 | CCN(CC)CCSc1nc(N)c(C#N)c(-c2cccc(Br)c2)c1C#N | 4.3 µM |  | > 25 µM | 
9 | N#Cc1c(N)nc(SCc2ccccc2)c(C#N)c1-c1cccs1 |  |  | > 25 µM | Activity (ScN2a [4]): inactive
10 | CC(C)N(CCSc1nc(N)c(C#N)c(-c2ccco2)c1C#N)C(C)C | 13.4 µM |  | > 25 µM | 
11 | CN(C)CCCSc1nc(N)c(C#N)c(-c2ccco2)c1C#N | 10.2 µM | > 400 µM | > 25 µM | 
12 | CCCCN(CCCC)CCSc1nc(N)c(C#N)c(-c2ccco2)c1C#N |  |  | > 25 µM | Activity (ScN2a [4]): inactive
13 | N#Cc1c(N)nc(SCCCN2CCCCC2)c(C#N)c1-c1ccco1 | 6 µM | > 400 µM | > 25 µM | 
14 | CCN(CC)CCSc1nc(N)c(C#N)c(-c2cc(Cl)cc(Cl)c2)c1C#N | 2.2 µM |  | > 25 µM | 
15 | CCN(CC)CCSc1nc(N)c(C#N)c(-c2ccccc2Cl)c1C#N | 5.5 µM | > 400 µM | > 25 µM | inhibition [5]: 77%; Ki (Adenosine receptor A1): 0.59 µM; inhibition [6]: 62%; inhibition [7]: 95%
16 | N#Cc1c(N)nc(SCc2ncc[nH]2)c(C#N)c1-c1ccccc1 | > 25 µM |  |  | 
17 | N#Cc1c(N)nc(Sc2ccccc2N)c(C#N)c1-c1ccco1 | 80 µM |  | > 80 µM | 
18 | N#Cc1c(N)nc(SCCCN)c(C#N)c1-c1ccco1 |  |  | > 25 µM | Activity (ScN2a [4]): inactive
19 | COc1ccc(-c2c(C#N)c(N)nc(SCc3ncc[nH]3)c2C#N)cc1 | > 25 µM |  |  | 
20 | CN(C)CCCN1c2ccccc2Sc2ccc(Cl)cc21 [CHLORPROMAZINE] |  | > 400 µM |  | 
21 | CNC(=O)[C@H]1O[C@@H](n2cnc3c(NCc4cccc(I)c4)ncnc32)[C@H](O)[C@@H]1O [IB-MECA] | > 25 µM |  |  | 
22 | N#Cc1c(N)nc(SCC(N)=O)c(C#N)c1-c1ccco1 |  |  | > 25 µM | Activity (ScN2a [4]): inactive
23 | CCCn1c(=O)c2[nH]c(C3CCCC3)nc2n(CCC)c1=O [1,3-DIPROPYL-8-CYCLOPENTYLXANTHINE [DPCPX]] | > 25 µM |  |  | 
24 | CN(Cc1cnc2nc(N)nc(N)c2n1)c1ccc(C(=O)N[C@@H](CCC(=O)O)C(=O)O)cc1 [METHOTREXATE] |  | > 400 µM |  | 
25 | CCN(CC)CCCC(C)Nc1c2ccc(Cl)cc2nc2ccc(OC)cc12 (stereo not drawn) [QUINACRINE] | 0.8 µM |  | 7.8 µM | 
26 | N#Cc1c(N)nc(SCCN2CCCC2)c(C#N)c1-c1ccco1 | 10.6 µM | 200 µM (≈ 67.9 µg/mL) | > 25 µM | 
27 | CCN(CC)CCSc1nc(N)c(C#N)c(-c2ccco2)c1C#N | 8.8 µM | > 400 µM | > 25 µM | 
28 | N#Cc1c(N)nc2sc(C(=O)c3ccccc3[N+](=O)[O-])c(N)c2c1-c1ccco1 | 10.9 µM |  | > 25 µM | 
29 | CN(C)CCSc1nc(N)c(C#N)c(-c2ccco2)c1C#N | 13.9 µM |  | > 25 µM | 
30 | CCN(CC)CCSc1nc(N)c(C#N)c(-c2ccc(Br)cc2)c1C#N | 6.1 µM | 200 µM (≈ 86.1 µg/mL) | > 25 µM | 

Reference: ChEMBL document CHEMBL1139220, “Structure-activity relationship study of prion inhibition by 2-aminopyridine-3,5-dicarbonitrile-based compounds: parallel synthesis, bioactivity, and in vitro pharmacokinetics” (J Med Chem, 2007)
